From ChEMBL document CHEMBL1240420, “Synthesis and biological evaluation of cinnamido linked pyrrolo[2,1-c][1,4]benzodiazepines as antimitotic agents” (Eur J Med Chem, 2010)
pIC50: −log10 of the molar value. Calls of active or inactive are those of the source. No cut-off for these calls is given here.

Columns and labels:
KB = experiment: Cytotoxicity against human KB cells after 48 hrs by SRB assay; format: functional
Outline: (§1)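 Cells were grown in RPMI 1640 with 10% FBS and 2 mM L-glutamine, plated 24 h before dosing, then given continuous 48 h exposure at 0.1, 1, 10 and 100 µM in triplicate wells. Cells were fixed with cold TCA (10% final, 60 min, 4 °C), stained with 0.4% SRB in 1% acetic acid for 20 min, eluted with 10 mM Tris base, and read at 540/690 nm. GI50 was taken from [(Ti−Tz)/(C−Tz)]×100 = 50; three determinations were averaged.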

[1] = Cytotoxicity against human GURAV cells after 48 hrs by SRB assay; format: functional; outline: as §1
PC-3 = experiment: Cytotoxicity against human PC3 cells after 48 hrs by SRB assay; format: functional; conditions: PC-3, 48 h; outline: as §1
COLO 205 = experiment: Cytotoxicity against human COLO205 cells after 48 hrs by SRB assay; format: functional; conditions: COLO 205, 48 h; outline: as §1
SiHa = experiment: Cytotoxicity against human SiHa cells after 48 hrs by SRB assay; format: functional
Outline: (§2)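 Cells grown in RPMI 1640 with 10% FBS and 2 mM L-glutamine, plated and left 24 h at 37 °C/5% CO2, then exposed continuously for 48 h to 0.1, 1, 10 and 100 µM in triplicate wells. Fixed with cold TCA (10% final), stained with 0.4% SRB, eluted with 10 mM Tris base, read at 540 nm (690 nm reference). GI50 from [(Ti−Tz)/(C−Tz)]×100 = 50; mean of three determinations.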

HOP-62 = experiment: Cytotoxicity against human HOP62 cells after 48 hrs by SRB assay; format: functional; conditions: HOP-62, 48 h; outline: as §1
A2780 = experiment: Cytotoxicity against human A2780 cells after 48 hrs by SRB assay; format: functional; conditions: A2780, 48 h; outline: as §1
A549 = experiment: Cytotoxicity against human A549 cells after 48 hrs by SRB assay; format: functional; conditions: A549, 48 h; outline: as §1
MCF7 [2] = experiment: Cytotoxicity against human MCF7 cells after 48 hrs by SRB assay; format: functional; conditions: MCF7, 48 h; outline: as §1
ZR-75-1 = experiment: Cytotoxicity against human ZR-75-1 cells after 48 hrs by SRB assay; format: functional; conditions: ZR-75-1, 48 h; outline: as §2
[3] = Cytotoxicity against human DWD cells after 48 hrs by SRB assay; format: functional; outline: as §1
MCF7 [4] = experiment: Cell cycle arrest in human MCF7 cells assessed as accumulation at G2/M phase after 48 hrs using FITC/propidium iodide staining by flow cytometry; format: functional, cell-based
Outline: (§3)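 MCF7 cells in 6-well plates were exposed for 48 h, harvested with trypsin–EDTA, and fixed in ice-cold 70% ethanol at 4 °C for 30 min. They were then stained with a propidium iodide solution containing trisodium citrate and Triton X-100 for 30 min in the dark. DNA content was read by flow cytometry on 20,000 events, and cells were scored by cell-cycle phase from histograms.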

Tubulin (Homo sapiens) = Tubulin (Homo sapiens) (UniProt P68371+Q9H4B7+P0DPH7+P68366+Q13509+Q71U36+P04350+Q3ZCM7+P07437+P68363+Q9BQE3+Q6PEY2+Q13885+Q9BVA1+Q9BUF5); experiment: Inhibition of tubulin polymerization in human MCF7 cells at 2.5 uM by immunohistochemistry; format: cell-based
Outline: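 MCF7 cells on glass cover slips exposed 48 h to 2.5 µM. Fixed with 3% paraformaldehyde/0.02% glutaraldehyde, permeabilized in −20 °C methanol, blocked with 1% BSA. Stained with mouse monoclonal anti-tubulin plus FITC secondary, then confocal imaging of microtubule network integrity. Nocodazole and taxol (2.5 µM) run as controls; untreated cells as baseline.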

Bos taurus = species on record: Bos taurus; experiment: Inhibition of bovine tubulin at 2.5 uM after 3 hrs relative to control
MCF7 [5] = experiment: Cell cycle arrest in human MCF7 cells assessed as accumulation at G0 phase after 48 hrs using FITC/propidium iodide staining by flow cytometry; format: functional, cell-based; outline: as §3
MCF7 [6] = experiment: Induction of apoptosis in human MCF7 cells assessed as nuclear condensation at 2 uM after 48 hrs by fluorescence microscopy; format: functional, cell-based
Outline: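 MCF7 cells on cover slips in 6-well plates treated 48 h at 1–3 µM. Nocodazole and podophyllotoxin (1 µM) served as controls. Fixed in 3% paraformaldehyde/0.02% glutaraldehyde, stained with Hoechst (5 µM, 30 min), washed in PBS and imaged by fluorescence microscopy with DAPI filters. Five fields of view examined.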

[7] = Inhibition of bovine tubulin after 3 hrs; set-up: species or system Bos taurus
Outline: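 Bovine brain tubulin purified by three polymerization/depolymerization cycles. A340 read every 2 min for 3 h at 37 °C, nocodazole as control. IC50 taken as the concentration halving assembly versus control.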

SMILES | GI50 (KB) [µM] | GI50 [1] [µM] | GI50 (PC-3) [µM] | GI50 (COLO 205) [µM] | GI50 (SiHa) [µM] | GI50 (HOP-62) [µM] | GI50 (A2780) [µM] | GI50 (A549) [µM] | GI50 (MCF7 [2]) [µM] | GI50 (ZR-75-1) [µM] | GI50 [3] [µM] | Activity (MCF7 [4]) | inhibition (Tubulin (Homo sapiens)) | inhibition (Bos taurus) [%] | Activity (MCF7 [5]) | Activity (MCF7 [6]) | pIC50 [7]
COc1cc(/C=C/C(=O)N2CCOCC2)ccc1OCCCOc1cc2c(cc1OC)C(=O)N1CCC[C@H]1C=N2 | < 0.1 | 0.1 | 0.13 | 0.1 | 0.12 | 0.14 | < 0.1 | < 0.1 | < 0.1 | 0.12 | < 0.1 |  |  |  |  |  | 
COc1cc(/C=C/C(=O)N2CCOCC2)ccc1OCCCCCOc1cc2c(cc1OC)C(=O)N1CCC[C@H]1C=N2 | 0.15 | 0.16 | < 0.1 | < 0.1 | 0.17 | 0.17 | 0.14 | < 0.1 | < 0.1 | < 0.1 | < 0.1 |  |  |  |  |  | 
COc1cc(/C=C/C(=O)N2CCOCC2)ccc1OCCCCCCOc1cc2c(cc1OC)C(=O)N1CCC[C@H]1C=N2 | < 0.1 | < 0.1 | 0.17 | 0.15 | < 0.1 | < 0.1 | < 0.1 | < 0.1 | 0.15 | 0.14 | 0.15 |  |  |  |  |  | 
COc1cc(/C=C/C(=O)N2CCN(C(=O)/C=C/c3ccc(OCCCCCCOc4cc5c(cc4OC)C(=O)N4CCC[C@H]4C=N5)c(OC)c3)CC2)ccc1OCCCCCCOc1cc2c(cc1OC)C(=O)N1CCC[C@H]1C=N2 | < 0.1 | < 0.1 | 0.15 | < 0.1 | < 0.1 | < 0.1 | < 0.1 | 0.15 | 1.9 | 0.21 | < 0.1 |  |  |  |  |  | 
COc1cc(/C=C/C(=O)N2CCN(C(=O)/C=C/c3ccc(OCCCCOc4cc5c(cc4OC)C(=O)N4CCC[C@H]4C=N5)c(OC)c3)CC2)ccc1OCCCCOc1cc2c(cc1OC)C(=O)N1CCC[C@H]1C=N2 | < 0.1 | < 0.1 | 0.16 | 0.15 | < 0.1 | < 0.1 | < 0.1 | < 0.1 | 0.15 | 0.15 | 0.12 | Active | Active | 40 | Active | Active | 4.55
COc1cc(/C=C/C(=O)N2CCOCC2)ccc1OCCCCOc1cc2c(cc1OC)C(=O)N1CCC[C@H]1C=N2 | 0.13 | 0.13 | 0.14 | 0.12 | 0.14 | 0.16 | 0.12 | 0.11 | 0.14 | 0.15 | < 0.1 | Active | Active | 40 | Active | Active | 4.79
COc1cc(/C=C/C(=O)N2CCN(C(=O)/C=C/c3ccc(OCCCCCOc4cc5c(cc4OC)C(=O)N4CCC[C@H]4C=N5)c(OC)c3)CC2)ccc1OCCCCCOc1cc2c(cc1OC)C(=O)N1CCC[C@H]1C=N2 | 2 | 2.3 | < 0.1 | < 0.1 | 2 | 0.18 | 0.16 | 0.11 | 1 | < 0.1 | < 0.1 |  |  |  |  |  | 
